According to ChEMBL document CHEMBL1137388, “A novel class of potent nonglycosidic and nonpeptidic pan-selectin inhibitors” (2006):
Activity calls are given as the source filed them. No cut-off for these calls is given here.

Experiments:
[1] = Inhibition of MM6 cell adhesion to BAEC at 100 uM relative to control by static assay; format: functional
How it was run: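 BAEC monolayers (passage 1-3, 7 days after seeding) stimulated with 20 ng/mL TNFα for 4 or 16 h, test agent in DMSO or vehicle for 20 min at 37 °C/5% CO2. After washing, leukocytes added at 1 × 10^6 cells/mL for 30 min at 37 °C. Non-adherent cells washed off, adherent cells counted microscopically. TNFα-stimulated adhesion set to 100%. Single concentration, 100 µM.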

AEC = test: Viability of BAEC by Roche-XTT assay relative to control; format: functional, Bos taurus; parameters: concentration or dose not given beside the values
How it was run: (§1)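 XTT assay: metabolically active cells convert yellow tetrazolium XTT to orange formazan. Untreated control viability set to 100%. Cells were BAEC or MM6 as named in each line; MM6 tested at 100 µM.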

[2] = target: T1, P-selectin (Homo sapiens) (UniProt P16109); test: Inhibition of sLex binding to P-selectin at 500 uM relative to control by glyco-ELISA assay
T1 sequence (whole entry): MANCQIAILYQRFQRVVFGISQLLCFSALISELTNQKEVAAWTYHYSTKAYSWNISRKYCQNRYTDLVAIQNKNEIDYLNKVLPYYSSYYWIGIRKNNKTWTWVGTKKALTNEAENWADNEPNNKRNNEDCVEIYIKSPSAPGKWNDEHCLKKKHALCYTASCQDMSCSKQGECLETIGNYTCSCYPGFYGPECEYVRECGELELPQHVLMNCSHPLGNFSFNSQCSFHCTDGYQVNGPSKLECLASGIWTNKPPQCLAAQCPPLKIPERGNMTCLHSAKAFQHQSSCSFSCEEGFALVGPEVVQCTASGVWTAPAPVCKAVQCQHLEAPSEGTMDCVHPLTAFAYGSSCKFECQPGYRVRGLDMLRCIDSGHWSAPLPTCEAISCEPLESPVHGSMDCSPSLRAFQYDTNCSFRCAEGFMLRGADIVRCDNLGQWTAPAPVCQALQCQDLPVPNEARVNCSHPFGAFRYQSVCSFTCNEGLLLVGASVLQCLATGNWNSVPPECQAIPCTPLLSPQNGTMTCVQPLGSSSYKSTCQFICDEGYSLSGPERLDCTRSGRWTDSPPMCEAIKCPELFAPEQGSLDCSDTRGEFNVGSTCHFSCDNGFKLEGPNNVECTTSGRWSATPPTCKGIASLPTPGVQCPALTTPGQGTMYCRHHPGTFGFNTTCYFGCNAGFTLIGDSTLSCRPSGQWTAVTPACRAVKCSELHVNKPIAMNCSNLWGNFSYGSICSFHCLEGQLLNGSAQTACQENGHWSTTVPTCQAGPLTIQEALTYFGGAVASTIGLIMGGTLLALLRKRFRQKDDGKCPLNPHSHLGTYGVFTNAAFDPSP
How it was run: (§2)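 Cell-free competitive binding assay. The named selectin is immobilized on microtiter plates, and compound plus sLex-tyrosine sulfate on biotinylated polyacrylamide are added. After incubation, bound ligand is detected by streptavidin-peroxidase, OD 414 nm, with empty-plate absorbance subtracted. Wells coated only with sLex define 0%; EDTA (blocks Ca2+-dependent binding) defines 100% inhibition.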

[3] = target: T2, L-selectin (Homo sapiens) (UniProt P14151); test: Inhibition of sLex binding to L-selectin at 500 uM relative to control by glyco-ELISA assay; how it was run: as §2
T2 sequence (whole entry): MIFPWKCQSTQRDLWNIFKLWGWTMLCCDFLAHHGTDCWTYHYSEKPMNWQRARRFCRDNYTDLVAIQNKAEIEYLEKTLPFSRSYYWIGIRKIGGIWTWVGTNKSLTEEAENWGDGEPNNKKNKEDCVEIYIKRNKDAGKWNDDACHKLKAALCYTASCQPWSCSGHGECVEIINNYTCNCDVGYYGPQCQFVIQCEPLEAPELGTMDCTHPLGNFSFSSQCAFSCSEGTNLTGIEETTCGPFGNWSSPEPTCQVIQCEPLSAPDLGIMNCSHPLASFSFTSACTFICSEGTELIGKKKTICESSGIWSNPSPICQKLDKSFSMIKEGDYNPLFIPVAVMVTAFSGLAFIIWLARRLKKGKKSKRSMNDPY

[4] = Viability in ATP-lite assay relative to control; format: functional; parameters: concentration or dose not given beside the values
[5] = target: T3, E-selectin (Homo sapiens) (UniProt P16581); test: Inhibition of sLex binding to E-selectin at 100 uM relative to control by glyco-ELISA assay; how it was run: as §2
T3 sequence (whole entry): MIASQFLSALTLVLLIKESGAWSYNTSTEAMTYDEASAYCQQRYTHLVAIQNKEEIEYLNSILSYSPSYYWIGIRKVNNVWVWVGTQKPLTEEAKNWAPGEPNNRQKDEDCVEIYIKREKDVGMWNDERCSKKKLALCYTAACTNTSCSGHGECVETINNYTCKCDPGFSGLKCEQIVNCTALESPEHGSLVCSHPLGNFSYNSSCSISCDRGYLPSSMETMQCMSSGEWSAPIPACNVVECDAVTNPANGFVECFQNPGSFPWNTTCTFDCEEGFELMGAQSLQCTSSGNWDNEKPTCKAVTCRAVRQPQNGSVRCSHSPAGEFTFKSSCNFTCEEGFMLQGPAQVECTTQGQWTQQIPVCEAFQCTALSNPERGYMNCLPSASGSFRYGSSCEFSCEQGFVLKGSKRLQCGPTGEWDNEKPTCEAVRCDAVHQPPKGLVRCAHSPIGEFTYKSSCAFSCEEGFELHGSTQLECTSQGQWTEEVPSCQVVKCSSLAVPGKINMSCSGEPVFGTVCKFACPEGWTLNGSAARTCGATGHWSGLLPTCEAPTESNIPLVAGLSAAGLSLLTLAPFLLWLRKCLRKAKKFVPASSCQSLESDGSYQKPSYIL

MONO-MAC-6 [6] = test: Viability of MM6 cells at 100 uM by Roche-XTT assay relative to control; format: functional, Homo sapiens; how it was run: as §1
[7] = target: T3, E-selectin (Homo sapiens); test: Inhibition of sLex binding to E-selectin at 500 uM relative to control by glyco-ELISA assay; how it was run: as §2
MONO-MAC-6 [8] = test: Viability of MM6 cells at 50 uM by Roche-XTT assay relative to control; format: functional, Homo sapiens
Mus musculus [9] = test: Reduction in proteose peptone-induced PMN extravasation in C57BL/J mouse peritonitis model at 50 mg/kg, ip; format: functional; parameters: scale not given: the % may be the effect or the level left; details: route intraperitoneal
How it was run: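 Male C57BL/6 mice received 100 µL of a 50 mg/mL compound suspension in corn oil ip, or vehicle, then 1 h later 3 mL of 3% proteose peptone ip. Peritoneal leukocytes were lavaged at 6 h with cold HBSS/5 mM EDTA and stained with PE-conjugated anti-PMN, MOMA-2 and anti-CD2 antibodies. Cells were classified by scatter and fluorescence. Mean ± SEM, n = 4.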

[10] = target: T1, P-selectin (Homo sapiens); test: Inhibition of sLex binding to P-selectin at 100 uM relative to control by glyco-ELISA assay; how it was run: as §2
[11] = target: T2, L-selectin (Homo sapiens); test: Inhibition of sLex binding to L-selectin at 100 uM relative to control by glyco-ELISA assay; how it was run: as §2
Mus musculus [12] = test: Reduction in proteose peptone-induced PMN extravasation in C57BL/J mouse peritonitis model at 100 mg/kg; format: functional, organism-based; parameters: dose 100 mg/kg

In the case of `O=C(O)c1ccc(N(C(=O)CCCCCBr)c2cccc(C(=O)O)c2)cc1`, the inhibition at 100 µM [1] was 2%, the Activity (AEC) was 75% and the inhibition [2] was 19%. It also gave an inhibition [3] of 5%.

With `CCCCCCCCCCOc1cccc(OCCCCCC(=O)N(Cc2ccc(C(=O)O)cc2)c2cccc(C(=O)O)c2)c1` the inhibition at 100 µM [1] was 70%, the Activity (AEC) was 20% and the inhibition [2] was 103%. It also gave an Activity [4] of 4%, an inhibition [5] of 42% and an Activity (MONO-MAC-6 [6]) of 101%. For the same molecule, the inhibition [3] was 103%.

`CCCCCCCCCCOc1cc(OCCCCCCCCCC)cc(OCCCCCC(=O)N(Cc2ccc(C(=O)OC)cc2)c2ccc(C(=O)OC)cc2)c1` gave an inhibition at 100 µM [1] of 26%, an inhibition [2] of 27% and an inhibition [3] of 26%.

In the case of `CCCCCCCCCCOc1cc(OCCCCCCCCCC)cc(OCCCCCC(=O)N(c2ccc(C(=O)OC)cc2)c2ccc(C(=O)OC)cc2)c1`, the inhibition at 100 µM [1] was 10%, the inhibition [2] was 16% and the inhibition [3] was 16%. It also gave an inhibition [7] of 5%.

Work on `CCCCCCCCCCOc1cc(OCCCCCCCCCC)cc(OCCCCCCON=C(c2ccc(Cl)cc2)c2ccc(Cl)cc2)c1` yielded an inhibition at 100 µM [1] of 24%, an inhibition [2] of 2% and an inhibition [5] of 2%. It also gave an inhibition [3] of 5%.

Work on `CCCCCCCCCCOc1cccc(OCCCCCC(=O)N(Cc2ccc(C(=O)OC)cc2)c2ccc(C(=O)OC)cc2)c1` yielded an inhibition at 100 µM [1] of 26%, an inhibition [2] of 78% and an Activity [4] of 68%. It also gave an inhibition [5] of 65%, an Activity (MONO-MAC-6 [6]) of 80% and an inhibition [3] of 75%.

For `CCCCCCCCCCOc1cc(OCCCCCCCCCC)cc(OCCCCCCON=C(c2ccc(C(=O)O)cc2)c2ccc(C(=O)O)cc2)c1`, the inhibition at 100 µM [1] was 90%, the Activity (AEC) was 110% and the inhibition [2] was 2%. The Activity (MONO-MAC-6 [6]) was 84% and the inhibition [3] was 6%.

With `CCCCCCCCCCOc1cc(OCCCCCCCCCC)cc(OCCCCCC(=O)N(Cc2ccc(C(=O)O)cc2)c2cccc(C(=O)O)c2)c1` the inhibition at 100 µM [1] was 82%, the Activity (AEC) was 46% and the inhibition [2] was 95%. The Activity [4] was 0%, the inhibition [5] was 43% and the Activity (MONO-MAC-6 [6]) was 11%. The inhibition [3] was 92%.

`CCCCCCCCCCOc1cc(OCCCCCCCCCC)cc(OCCCCCCO/N=C(/c2ccc(C(=O)O)cc2)c2cccc(C(=O)O)c2)c1` showed an inhibition at 100 µM [1] of 100%, an inhibition [2] of 34% and an inhibition [3] of 50%.

In the case of `CCCCCCCCCCOc1cccc(OCCCCCCON=C(c2ccc(C(=O)O)cc2)c2ccc(C(=O)O)cc2)c1`, the inhibition at 100 µM [1] was 67%, the Activity (AEC) was 40% and the Activity (MONO-MAC-6 [8]) was 12%.

`O=C(O)c1ccc(N(C(=O)CCCCCBr)c2ccc(C(=O)O)cc2)cc1` gave an inhibition at 100 µM [1] of 4%, an inhibition [2] of 12% and an inhibition [5] of 5%. For the same molecule, the inhibition [3] was 6%.

With `CCCCCCCCCCOc1cc(OCCCCCCCCCC)cc(OCCCCCC(=O)N(Cc2ccc(C(=O)O)cc2)c2ccc(C(=O)O)cc2)c1` the inhibition at 100 µM [1] was 56%, the Activity (AEC) was 36% and the inhibition [2] was 49%. For the same molecule, the inhibition [3] was 50%.

With `CCCCCCCCCCOc1cc(OCCCCCCCCCC)cc(OCCCCCCN(Cc2ccc(C(=O)O)cc2)c2ccc(C(=O)O)cc2)c1` the inhibition at 100 µM [1] was 100% and the Activity (MONO-MAC-6 [6]) was 10%.

`CCCCCCCCCCOc1cc(OCCCCCCCCCC)cc(OCCCCCC(=O)N(c2ccc(C(=O)O)cc2)c2cccc(C(=O)O)c2)c1` gave an inhibition [2] of 58% and an inhibition [3] of 53%.

`CCCCCCCCCCOc1cc(OCCCCCCCCCC)cc(OCCCCCCN(c2ccc(C(=O)O)cc2)c2ccc(C(=O)O)cc2)c1` showed an Activity (Mus musculus [9]) of 44%, an inhibition [10] of 35% and an inhibition at 100 µM [1] of 107%. It also gave an Activity (AEC) of 102%, an inhibition [2] of 81% and an Activity [4] of 77%. The inhibition [11] was 41%, the inhibition [5] was 94% and the Activity (MONO-MAC-6 [6]) was 112%. It also gave an inhibition [3] of 82%.

For `CCCCCCCCCCOc1cc(OCCCCCCCCCC)cc(OCCCCCCN(Cc2ccc(C(=O)OC)cc2)c2ccc(C(=O)OC)cc2)c1`, the inhibition at 100 µM [1] was 61%, the Activity (AEC) was 111% and the Activity (MONO-MAC-6 [6]) was 5%.

Molecule `CCCCCCCCCCOc1cccc(OCCCCCC(=O)N(Cc2ccc(C(=O)OC)cc2)c2cccc(C(=O)OC)c2)c1` has an inhibition at 100 µM [1] of 45%, an Activity (AEC) of 99% and an inhibition [2] of 79%. The Activity [4] was 62%, the inhibition [5] was 18% and the Activity (MONO-MAC-6 [6]) was 98%. For the same molecule, the inhibition [3] was 86%.

With `CC(=O)N[C@H]1[C@H]([C@H](O)[C@H](O)CO)O[C@@](O[C@H]2[C@@H](O)[C@@H](CO)O[C@@H](O[C@@H]([C@H](O[C@@H]3O[C@@H](C)[C@@H](O)[C@@H](O)[C@@H]3O)[C@H](C=O)NC(C)=O)[C@H](O)CO)[C@@H]2O)(C(=O)O)C[C@@H]1O` [SIALYL LEWIS X] the inhibition at 100 µM [1] was 41% and the Activity (Mus musculus [12]) was “inactive”.

In the case of `CCCCCCCCCCOc1cc(OCCCCCCCCCC)cc(OCCCCCC(=O)N(c2ccc(C(=O)OC)cc2)c2ccc(C(=O)OC)c(C(=O)OC)c2)c1`, the inhibition at 100 µM [1] was 115%, the Activity (AEC) was 90% and the inhibition [2] was 90%. It also gave an Activity [4] of 58%, an Activity (MONO-MAC-6 [6]) of 50% and an inhibition [3] of 95%. The inhibition [7] was 73%.

`CCCCCCCCCCOc1cccc(OCCCCCC(=O)N(Cc2ccc(C(=O)O)cc2)c2ccc(C(=O)O)cc2)c1` gave an inhibition at 100 µM [1] of 93% and an Activity (AEC) of 100%.
